Data reported in ChEMBL document CHEMBL3351730, “New N-aryl-N'-(3-(substituted)phenyl)-N'-methylguanidines as leads to potential PET radioligands for imaging the open NMDA receptor” (Bioorg Med Chem Lett, 2015).

Experiments:
[1] = molecular target: Glutamate NMDA receptor (Rattus norvegicus) (UniProt P35439+Q00959+Q00960+Q00961+Q62645+Q8VHN2+Q9R1M7); assay: Displacement of [3H]TCP from rat brain NMDA receptor at 1 uM
Method in brief: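 Rat brain membrane suspensions; competition for the PCP site of the NMDA receptor with [3H]TCP as radioligand. Test ligand at 1.0 μM, read-out as percent inhibition of [3H]TCP binding. Values are the mean of two experiments.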

[2] = molecular target: Glutamate NMDA receptor; assay: Displacement of [3H]TCP from rat brain NMDA receptor
Method in brief: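 Rat brain membrane suspensions, PCP site of NMDA receptor; [3H]TCP as radioligand. Ligands first screened at 1.0 μM for inhibition of [3H]TCP binding. Ki determined, also with [3H]TCP, usually when inhibition at 1.0 μM reached 80% or more. Values are the mean from two experiments.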

SMILES	inhibition [1] [%]	Ki [2] [nM]
CN(C(=N)Nc1cccc2ccccc12)c1cccc(I)c1	106	31.9
CSc1cccc(N(C)C(=N)Nc2ccc(Br)c3ccncc23)c1	14.4	
CSc1cccc(N(C)C(=N)Nc2ccc(Br)cc2Br)c1	69.7	
CN(C(=N)Nc1cccc2ccccc12)c1cccc(C(F)(F)F)c1	107	18.3
CN(C(=N)Nc1cccc2ccccc12)c1cccc(SC(F)(F)F)c1	80	447
CSc1cccc(N(C)C(=N)Nc2cccc3cccnc23)c1	72.2	
CN(C(=N)Nc1cccc2ccccc12)c1cccc(Cl)c1	69.2	
CN(C(=N)Nc1cccc2ccccc12)c1cccc(OC(F)F)c1	66.4	
CN(C(=N)Nc1cccc2ccccc12)c1cccc(F)c1	36.9	
CSc1cccc(N(C)C(=N)Nc2ccc(Cl)c3ncccc23)c1	8.6	
C=CSc1cccc(N(C)C(=N)Nc2cccc3ccccc23)c1	88.4	
CSc1cccc(N(C)C(=N)Nc2cnccc2Br)c1	23.7	
CN(C(=N)Nc1cccc2ccccc12)c1cc(F)cc(Cl)c1	86.8	78.4
CN(C(=N)Nc1cccc2ccccc12)c1cccc(Br)c1	104	53.7
CN(C(=N)Nc1cccc2ccccc12)c1cccc(CO)c1	20	
CSc1cccc(N(C)C(=N)Nc2cccc3c(Cl)nccc23)c1	91.7	540
CN(C)c1cccc(N(C)C(=N)Nc2cccc3ccccc23)c1	94.6	36.7
CSc1cccc(N(C)C(=N)Nc2cccc3ccccc23)c1	93.1	39.8

Second part, led by results:

inhibition [1] [%]	SMILES	Ki [2] [nM]
74.3	C#Cc1cccc(N(C)C(=N)Nc2cccc3ccccc23)c1	
32.9	COc1cc(F)cc(N(C)C(=N)Nc2cccc3ccccc23)c1	
0.7	CN(C(=N)Nc1cccc2ccccc12)c1ccc(F)c([N+](=O)[O-])c1	
30	CN(C(=N)Nc1cccc2ccccc12)c1cccc(Oc2ccccc2)c1	
-2.5	CN(C(=N)Nc1cccc2ccccc12)c1cccc(OCc2ccccc2)c1	
73.8	CSc1cccc(N(C)C(=N)Nc2cccc3ccncc23)c1	
46.5	Cc1cc(N(C)C(=N)Nc2cccc3ccccc23)ccc1F	
80.7	CSc1cccc(N(C)C(=N)Nc2cncc3ccccc23)c1	> 1000
3.4	CSc1cccc(N(C)C(=N)Nc2ccc3ccccc3c2)c1	
73.9	C=Cc1cccc(N(C)C(=N)Nc2cccc3ccccc23)c1	
16.2	CN(C(=N)Nc1cccc2ccccc12)c1cccc(Cc2ccccc2)c1	
84	CN(C(=N)Nc1cccc2ccccc12)c1cccc(Cl)c1F	
82.3	CC(=O)c1cccc(N(C)C(=N)Nc2cccc3ccccc23)c1	152
65.8	CN(C(=N)Nc1cccc2ccccc12)c1ccc(F)c(Cl)c1	
79.2	CN(C(=N)Nc1cccc2ccccc12)c1cccc(OC(F)(F)F)c1	
55	CN(C(=N)Nc1cccc2ccccc12)c1ccc2ccccc2c1	
62.1	CN(C(=N)Nc1cccc2ccccc12)c1ccc(F)c(C#N)c1	
76.7	CN(C(=N)Nc1cccc2ccccc12)c1cccc(SCCF)c1	
91.2	CSc1cccc(N(C)C(=N)Nc2cccc3cnccc23)c1	110
25.3	CSc1cccc(N(C)C(=N)Nc2nccc3ccccc23)c1	
56.5	CN(C(=N)Nc1cccc2ccccc12)c1ccc(F)c(Br)c1	
11.9	CN(C(=N)Nc1cccc2ccccc12)c1cccc(O)c1	
37.6	CN(C(=N)Nc1cccc2ccccc12)c1c(F)ccc(Cl)c1F	
62.9	CN(C(=N)Nc1cccc2ccccc12)c1cccc(C#N)c1	
13.8	CN(C(=N)Nc1cccc2ccccc12)c1cc(Br)ccc1F	
